Test results as given in ChEMBL document CHEMBL2417376, “N-Heteroarylmethyl-5-hydroxy-1,2,5,6-tetrahydropyridine-3-carboxylic acid a novel scaffold for the design of uncompetitive α-glucosidase inhibitors” (Bioorg Med Chem, 2013).
The source made the active and inactive calls. The calls are words filed in the database; no cut-off is given here.

How the values were obtained:
[1] = system: Saccharomyces cerevisiae; assay: Inhibition of Saccharomyces cerevisiae alpha-glucosidase using pNPG as substrate assessed as residual activity at 100 uM preincubated for 20 mins followed by substrate addition measured after 45 mins relative to control
Method in brief: (§1)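 α-Glucosidase (0.175 U/ml) in water with compound (1 µL DMSO dilution) pre-incubated 20 min at 37 °C. Then added PBS (140 mM, pH 7.2), reduced glutathione (9 mM) and pNPG (0.9 mM). Incubated 45 min at 37 °C, read at 400 nm. % inhibition = (AC−AS)/AC×100 vs DMSO-only control. Triplicates with blanks.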

[2] = system: beta-glucuronidase (Bos taurus); assay: Inhibition of bovine liver beta-glucuronidase using phenolphthalein beta-glucuronide as substrate assessed as residual activity measured liberation of phenolphthalein at 100 uM relative to control
[3] = target: Hyaluronidase (Bos taurus) (UniProt Q8SQG8+Q5E985); assay: Inhibition of bovine testes hyaluronidase using hyaluronic acid as substrate assessed as residual activity at 100 uM by nephelometric method relative to control; type: protein assay
Method in brief: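 Hyaluronidase assayed nephelometrically per supplier-recommended protocol. Compounds added from DMSO stock (100 mM), DMSO ≤1% of total volume; activity expressed as percent of activity with DMSO alone.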

[4] = system: Saccharomyces cerevisiae; assay: Uncompetitive inhibition of Saccharomyces cerevisiae alpha-glucosidase using pNPG as substrate assessed as ratio of Kik to Kiv at 8 uM
[5] = system: Saccharomyces cerevisiae; assay: Uncompetitive inhibition of Saccharomyces cerevisiae alpha-glucosidase using maltose as substrate assessed as ratio of Kik to Kiv at 1.6 uM
Method in brief: (§2)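 Maltose as substrate in the α-glucosidase protocol (20 min preincubation with inhibitor at 37 °C, then substrate incubation at 37 °C). Reaction stopped at 95 °C for 3 min, and released glucose measured with an HK/G6P-DH glucose kit. Vmax and Km by Lineweaver-Burk; Kik/Kiv ratio per Yang et al.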

[6] = system: Saccharomyces cerevisiae; assay: Uncompetitive inhibition of Saccharomyces cerevisiae alpha-glucosidase using maltose as substrate assessed as ratio of Kik to Kiv at 1.2 uM; method in brief: as §2
[7] = system: Saccharomyces cerevisiae; assay: Uncompetitive inhibition of Saccharomyces cerevisiae alpha-glucosidase using pNPG as substrate at 0.17 to 100 uM by Lineweaver-Burk plot analysis
[8] = system: Saccharomyces cerevisiae; assay: Uncompetitive inhibition of Saccharomyces cerevisiae alpha-glucosidase using maltose as substrate assessed as ratio of Kik to Kiv at 8 uM; method in brief: as §2
[9] = system: Saccharomyces cerevisiae; assay: Uncompetitive inhibition of Saccharomyces cerevisiae alpha-glucosidase using maltose as substrate assessed as ratio of Kik to Kiv at 2.4 uM; method in brief: as §2
[10] = system: Saccharomyces cerevisiae; assay: Uncompetitive inhibition of Saccharomyces cerevisiae alpha-glucosidase using pNPG as substrate at 0.17 to 100 uM by Dixon plot analysis
[11] = system: Saccharomyces cerevisiae; assay: Uncompetitive inhibition of Saccharomyces cerevisiae alpha-glucosidase using pNPG as substrate assessed as ratio of Kik to Kiv at 1.2 uM
[12] = system: Saccharomyces cerevisiae; assay: Uncompetitive inhibition of Saccharomyces cerevisiae alpha-glucosidase using maltose as substrate assessed as ratio of Kik to Kiv at 4 uM; method in brief: as §2
[13] = system: Saccharomyces cerevisiae; assay: Uncompetitive inhibition of Saccharomyces cerevisiae alpha-glucosidase using pNPG as substrate assessed as ratio of Kik to Kiv at 1.6 uM
[14] = system: Saccharomyces cerevisiae; assay: Uncompetitive inhibition of Saccharomyces cerevisiae alpha-glucosidase using maltose as substrate at 0.17 to 100 uM by Lineweaver-Burk plot analysis; method in brief: as §2
[15] = Uncompetitive inhibition of Saccharomyces cerevisiae alpha-glucosidase using pNPG as substrate by Cornish-Bowden plot analysis
[16] = system: Saccharomyces cerevisiae; assay: Uncompetitive inhibition of Saccharomyces cerevisiae alpha-glucosidase using maltose as substrate assessed as ratio of Kik to Kiv at 2 uM; method in brief: as §2
[17] = system: Saccharomyces cerevisiae; assay: Uncompetitive inhibition of Saccharomyces cerevisiae alpha-glucosidase using pNPG as substrate assessed as ratio of Kik to Kiv at 2 uM
[18] = Uncompetitive inhibition of Saccharomyces cerevisiae alpha-glucosidase using maltose as substrate by Cornish-Bowden plot analysis
[19] = system: Saccharomyces cerevisiae; assay: Uncompetitive inhibition of Saccharomyces cerevisiae alpha-glucosidase using pNPG as substrate assessed as ratio of Kik to Kiv at 2.4 uM
[20] = Inhibition of Saccharomyces cerevisiae alpha-glucosidase using pNPG as substrate at 100 uM preincubated for 20 mins followed by substrate addition measured after 45 mins; method in brief: as §1
[21] = system: Saccharomyces cerevisiae; assay: Uncompetitive inhibition of Saccharomyces cerevisiae alpha-glucosidase using pNPG as substrate assessed as ratio of Kik to Kiv at 4 uM
[22] = system: Saccharomyces cerevisiae; assay: Uncompetitive inhibition of Saccharomyces cerevisiae alpha-glucosidase using maltose as substrate at 0.17 to 100 uM by Dixon plot analysis

Row | Activity [1] | Activity [2] | Activity [3] | SMILES | further results
1 | 93% | 100% | 100% | O=C(O)C1=CCCN(Cc2nc3ccccc3[nH]2)C1 | –
2 | 2% | 100% | 102% | O=C(O)C1=CC(O)CN(Cc2cccnc2)C1 (configuration not stated) | Ratio [4]: 1.72; Ratio [5]: 1.04; Ratio [6]: 1.05; uncompetitive inhibition (Lineweaver-Burk) [7]: Active; Ratio [8]: 1.47; Ratio [9]: 1.07; Inhibition type (qualitative) [10]: Active; Ratio [11]: 1.03; Ratio [12]: 1.2; Ratio [13]: 1.09; inhibition [14]: Active; Ki [15]: 1.2 µM; Ratio [16]: 1.09; Ratio [17]: 0.998; Ki [18]: 800 nM; Ratio [19]: 1.25; IC50 [20]: 2340 nM; Ratio [21]: 1.49; inhibition [22]: Active
3 | 85% | 108% | 100% | O=C(O)[C@H]1CN(Cc2ccncc2)CC[C@H]1O | –
4 | 92% | 93% | 99% | COC(=O)C1=CC(O)CN(Cc2ccccc2)C1 (configuration not stated) | –
5 | 102% | 102% | 99% | O=C(O)C1=CCCN(Cc2cccnc2)C1 | –
6 | 97% | 89% | 100% | O=C(O)C1=CCCN(Cc2ccccc2)C1 | –
7 | 3% | 102% | 100% | O=C(O)C1=CC(O)CN(Cc2cc(=O)[nH]c(=O)[nH]2)C1 (configuration not stated) | uncompetitive inhibition (Lineweaver-Burk) [7]: Active; Inhibition type (qualitative) [10]: Active; Ki [15]: 12.5 µM; IC50 [20]: 2000 nM
8 | 95% | 97% | 100% | COC(=O)C1=CC(O)CN(Cc2cc(=O)[nH]c(=O)[nH]2)C1 (configuration not stated) | –
9 | 109% | 96% | 100% | CCOC(=O)N1C=C(C(=O)OC)CCC1 | –
10 | 100% | 95% | 103% | CCOC(=O)C1CN(Cc2ccccc2)CCC1O (mixture of isomers) | –
11 | 95% | 96% | 101% | O=C(O)C1=CCCN(Cc2ccccn2)C1 | –
12 | 97% | 103% | 100% | COC(=O)C1=CC(O)CN(Cc2ccccn2)C1 (configuration not stated) | –
13 | 94% | 105% | 99% | COC(=O)C1=CC(O)CN(Cc2ccncc2)C1 (configuration not stated) | –
14 | 95% | 97% | 101% | O=C(O)C1=CC(O)CN(Cc2ccccc2)C1 (configuration not stated) | –
15 | 105% | 102% | 99% | COC(=O)C1=CC(O)CN(Cc2cccnc2)C1 (configuration not stated) | –
16 | 97% | 100% | 102% | O=C(O)C1=CCCN(Cc2cc(=O)[nH]c(=O)[nH]2)C1 | –
17 | 2% | 103% | 101% | O=C(O)C1=CC(O)CN(Cc2ccccn2)C1 (configuration not stated) | uncompetitive inhibition (Lineweaver-Burk) [7]: Active; Inhibition type (qualitative) [10]: Active; Ki [15]: 5.3 µM; IC50 [20]: 2000 nM
18 | 3% | 103% | 104% | O=C(O)C1=CC(O)CN(Cc2ccncc2)C1 (configuration not stated) | uncompetitive inhibition (Lineweaver-Burk) [7]: Active; Inhibition type (qualitative) [10]: Active; Ki [15]: 10.2 µM; IC50 [20]: 2000 nM
19 | 95% | 103% | 100% | O=C(O)[C@H]1CN(Cc2ccccn2)CC[C@H]1O | –
20 | 82% | 102% | 100% | O=C(O)[C@H]1CN(Cc2ccccc2)CC[C@H]1O | –
21 | 99% | 95% | 99% | O=C(O)C1=CCCN(Cc2ccncc2)C1 | –
22 | 97% | 104% | 100% | O=C(O)[C@H]1CN(Cc2cccnc2)CC[C@H]1O | –
